Here are results for 23 compounds from ChEMBL document CHEMBL3120159, “Discovery of 2-pyridone derivatives as potent HIV-1 NNRTIs using molecular hybridization based on crystallographic overlays” (Bioorg Med Chem, 2014).

Series [1] can be described thus: Selectivity index, ratio of CC50 for human MT4 cells to EC50 for HIV1 3B. Format: toxicity, cell-based. As to conditions: read-out: Ratio CC50/EC50. The gist of the method: (§1)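 Selectivity index is CC₅₀/EC₅₀. Both values come from the same MTT assay in MT-4 cells: mock-infected and virus-infected (100-300 CCID₅₀) wells were run in parallel and read at day 5.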
The test system of series [2] is Human immunodeficiency virus 1. Put plainly: Antiviral activity against HIV1 RES056 harboring reverse transcriptase K103N/Y181C double mutant infected in human MT4 cells assessed as protection against virus-induced cytopathic effect after 5 days by MTT assay. Type of series: functional, organism-based. As to conditions: Human immunodeficiency virus 1, RES056, MT4, 120 h. Summed up: (§2)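 MT-4 cells, growing exponentially, were spun and resuspended at 6 × 10⁵ cells/mL. They were infected at the start together with compound, given as serial five-fold dilutions in triplicate wells, with mock-infected wells run in parallel. Viability was read by MTT after 5 days. EC₅₀ is the concentration giving 50% protection against viral cytopathic effect.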
(Damage to the host cells serves as the signal in cytopathic effect assays.)

Series [3] in a line: Selectivity index, ratio of CC50 for human MT4 cells to EC50 for HIV1 RES056. Type of series: toxicity, cell-based. As to conditions: read-out: Ratio CC50/EC50. Summed up:
as §1

In series [4] the test system is Human immunodeficiency virus 2. As to the kind of experiment: Antiviral activity against HIV2 ROD infected in human MT4 cells assessed as protection against virus-induced cytopathic effect after 5 days by MTT assay. Format: functional, organism-based. As to conditions: Human immunodeficiency virus 2, ISOLATE ROD, MT4, 120 h. The gist of the method: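 MT-4 cells resuspended at 6 × 10⁵ cells/mL after centrifugation at 200 g for 5 min. HIV-2 (ROD) added at 100-300 CCID₅₀. Test compound given as serial five-fold dilutions, triplicate wells. Viability of infected cells measured spectrophotometrically by MTT after 5 days. EC₅₀ = concentration giving 50% protection against viral cytopathic effect.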

Series [5] in a line: Cytotoxicity against human MT4 cells after 5 days by MTT assay. Format: cell-based. The gist of the method:
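Exponentially growing MT-4 cells resuspended at 6 × 10⁵ cells/mL and exposed to serial five-fold compound dilutions in triplicate, mock-infected alongside infected wells. Viability read by MTT assay at day 5. CC₅₀ = concentration reducing mock-infected cell viability by 50%.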
On the technique in general: Tetrazolium assays rely on reduction of a dye to a coloured formazan, in cell work by metabolically active cells.

Series [6] can be described thus: Selectivity index, ratio of CC50 for human MT4 cells to EC50 for HIV2 ROD. As to conditions: read-out: Ratio CC50/EC50. Type of series: toxicity, cell-based. The gist of the method: as §1
Series [7] concerns Human immunodeficiency virus 1. As to the kind of experiment: Antiviral activity against HIV1 3B harboring wild type reverse transcriptase infected in human MT4 cells assessed as protection against virus-induced cytopathic effect after 5 days by MTT assay. Type of series: functional, organism-based. As to conditions: Human immunodeficiency virus 1, 3B, MT4, 120 h. Summed up:
as §2

SMILES strings stand for the structures.

What is called EC50 is the concentration that produces a half-maximal response. A word on the CC50: it is the concentration at which the toxic effect on the cells reaches its halfway point. A low value points to harm at low concentration.

Regarding `Cc1cc(C)c(Oc2cc(Nc3ccc([N+](=O)[O-])cc3)[nH]c(=O)c2)c(C)c1`, the selectivity ratio in series [1] is 19; in series [3], less than 1; in series [6], less than 1. The EC50 in series [2] was more than 26 µM; in series [4], more than 26 µM; in series [7], 1.4 µM. Further, in series [5], the half-maximal cytotoxic concentration (CC50) at 120 h is 26 µM.
Take `COc1cc(Oc2c(C)cc(C)cc2C)cc(Nc2ccc(C#N)cc2)n1`: the selectivity ratio was 35 in series [1], less than 1 in series [3] and less than 1 in series [6]. Besides, the EC50 in series [2] is more than 29 µM; in series [4], more than 29 µM; in series [7] it was 0.84 µM. Moreover, the CC50 at 120 h in series [5] is 29 µM.
With `Cc1cccc(C)c1Oc1cc(Nc2ccc(C#N)cc2)[nH]c(=O)c1`, the selectivity ratio in series [1] was 26; in series [3] it was less than 1; in series [6], less than 1. Besides, the half-maximal effective concentration (EC50) is more than 36 µM in series [2], more than 36 µM in series [4] and 1.4 µM in series [7]. This compound yielded a CC50 at 120 h in series [5] of 36 µM.
`Cc1cc(C)c(Oc2cc(Nc3ccc(C#N)cc3)[nH]c(=O)c2Cl)c(C)c1`: the selectivity ratio in series [1] was more than 35; in series [3], 1; in series [6] it was 1. Moreover, the EC50 in series [2] is more than 329 µM; in series [4] it was more than 329 µM; in series [7], 9.3 µM. Moreover, the half-maximal cytotoxic concentration (CC50) at 120 h in series [5] is more than 329 µM.
For `COc1cc(Oc2cc(C)cc(C)c2)cc(Nc2ccc(C#N)cc2)n1`, the selectivity ratio in series [1] and in series [6] was less than 1 in each case. The EC50 in series [4] and in series [7] was more than 20 µM in each case. In series [5], this compound returned a 50% cytotoxic concentration (CC50) at 120 h of 20 µM.
Turning to `Cc1cc(C)cc(Oc2cc(Nc3ccc(C#N)cc3)[nH]c(=O)c2)c1`, the selectivity ratio in series [1] and in series [6] was less than 1 each time. The EC50 in series [4] and in series [7] was more than 46 µM each time. Moreover, the CC50 at 120 h in series [5] came out at 46 µM.
In the case of `Cc1cc(C)c(Oc2cc(Nc3ccc(C#N)cc3)[nH]c(=O)c2Br)c(C)c1`, the selectivity ratio in series [1] is more than 9; in series [3], 1; in series [6] it was 1. Also, the results for the EC50 in series [2], in series [4] and in series [7] were more than 294 µM, more than 294 µM and 32 µM, respectively. For the same compound, the CC50 at 120 h in series [5] was more than 294 µM.
Regarding `Cc1cccc(C)c1Oc1cc(Nc2ccc(C#N)cc2)[nH]c(=O)c1I`, the figures for the selectivity ratio in series [1], in series [3] and in series [6] were 16, less than 1 and less than 1, respectively. The half-maximal effective concentration (EC50) in series [2] is more than 28 µM; in series [4], more than 28 µM; in series [7] it was 1.7 µM. In addition, it took 28 µM to reach half-maximal cytotoxicity in series [5] (CC50 at 120 h).
In the case of `COc1cc(Oc2c(C)cc(C#N)cc2C)cc(Nc2ccc(C#N)cc2)n1`, the selectivity ratio in series [1] was not below 211; in series [3] it was 1; in series [6] it was not above 1. The 50% effective concentration (EC50) is more than 147 µM in series [2], more than 147 µM in series [4] and 0.7 µM in series [7]. Also, the CC50 at 120 h in series [5] is more than 147 µM.
`COc1cc(Oc2c(C)cccc2C)cc(Nc2ccc(C#N)cc2)n1`: the selectivity ratio in series [1] and in series [6] was less than 1 each time. Further, the values for the EC50 in series [4] and in series [7] were more than 8.8 µM and more than 8.5 µM, respectively. Further, the midpoint of cytotoxicity in series [5], the CC50 at 120 h, lay at 8.5 µM.
For the compound `Cc1cc(C)cc(Oc2cc(Nc3ccc(C#N)cc3)[nH]c(=O)c2Br)c1`, the selectivity ratio in series [1] and in series [6] was less than 1 in each case. Moreover, the EC50 in series [4] and in series [7] was more than 19 µM each time. The half-maximal cytotoxic concentration (CC50) at 120 h in series [5] was 19 µM.
Consider `Cc1cc(C#N)cc(C)c1Oc1cc(Nc2ccc(C#N)cc2)[nH]c(=O)c1I`, for which the selectivity ratio in series [1] was more than 89; in series [3], 1; in series [6] it was 1. The concentration giving a half-maximal response (EC50) in series [2] is more than 259 µM; in series [4], more than 259 µM; in series [7], 2.9 µM. Further, in series [5], the 50% cytotoxic concentration (CC50) at 120 h was more than 259 µM.
As for `COc1cc(Oc2c(C)cc(C)cc2C)cc(Nc2ccc([N+](=O)[O-])cc2)n1`, the selectivity ratio in series [1] and in series [6] was less than 1 throughout. Also, the concentration for a half-maximal effect (EC50) in series [4] and in series [7] was more than 7.2 µM throughout. Also, the 50% cytotoxic concentration (CC50) at 120 h in series [5] came out at 7.2 µM.
`Cc1ccnc2c1NC(=O)c1cccnc1N2C1CC1` [NEVIRAPINE] returned a CC50 at 120 h in series [5] of more than 15 µM.
With `Cc1ccc(Nc2cc(Oc3c(C)cc(C)cc3C)cc(=O)[nH]2)cc1`, the selectivity ratio in series [1] is 26; in series [3] it was less than 1; in series [6] it was less than 1. The EC50 was more than 37 µM in series [2], more than 37 µM in series [4] and 1.4 µM in series [7]. Besides, the CC50 at 120 h in series [5] was 37 µM.
For the compound `COc1cc(Oc2c(C)cc(C)cc2C)cc(Nc2ccc(C)cc2)n1`, the selectivity ratio in series [1] and in series [6] was less than 1 each time. Moreover, the EC50 in series [4] and in series [7] was more than 35 µM throughout. In series [5], this compound showed a half-maximal cytotoxic concentration (CC50) at 120 h of 35 µM.
On to `Cc1cccc(C)c1Oc1cc(Nc2ccc(C#N)cc2)[nH]c(=O)c1Br`, for which the selectivity ratio was 17 in series [1], less than 1 in series [3] and less than 1 in series [6]. The concentration for a half-maximal effect (EC50) in series [2] is more than 63 µM; in series [4] it was more than 63 µM; in series [7], 3.6 µM. For the same compound, in series [5], the CC50 at 120 h turned out to be 63 µM.
Turning to `Cc1cc(C)cc(Oc2cc(Nc3ccc(C#N)cc3)[nH]c(=O)c2Cl)c1`, the selectivity ratio in series [1] and in series [6] was less than 1 in each case. Further, the EC50 in series [4] and in series [7] was more than 21 µM throughout. The compound further yielded a CC50 at 120 h in series [5] of 21 µM.
As for `Cc1cc(C)cc(Oc2cc(Nc3ccc(C#N)cc3)[nH]c(=O)c2I)c1`, the selectivity ratio in series [1] and in series [6] was less than 1 each time. The EC50 in series [4] and in series [7] was more than 24 µM in each case. This compound showed a CC50 at 120 h in series [5] of 24 µM.
In the case of `Cc1cccc(C)c1Oc1cc(Nc2ccc(C#N)cc2)[nH]c(=O)c1Cl`, the selectivity ratio in series [1] was 12; in series [3], less than 1; in series [6] it was less than 1. The EC50 was more than 29 µM in series [2], more than 29 µM in series [4] and 2.4 µM in series [7]. The CC50 at 120 h in series [5] was found to be 29 µM.
On to `Cc1cc(C#N)cc(C)c1Oc1cc(Nc2ccc(C#N)cc2)[nH]c(=O)c1Br`, for which the selectivity ratio is more than 244 in series [1], 1 in series [3] and 1 in series [6]. Further, the EC50 in series [2] was more than 287 µM; in series [4] it was more than 287 µM; in series [7], 1.2 µM. The CC50 at 120 h in series [5] is more than 287 µM.
As to `CC(C)Nc1cccnc1N1CCN(C(=O)c2cc3cc(NS(C)(=O)=O)ccc3[nH]2)CC1` [DELAVIRDINE], the selectivity ratio in series [1] is more than 40. Further, the concentration for a half-maximal effect (EC50) in series [2] was more than 36 µM; in series [7], 0.91 µM. For the same compound, in series [5], the cytotoxic concentration (CC50) at 120 h is more than 36 µM.
As for `Cc1cc(C#N)cc(C)c1Oc1cc(Nc2ccc(C#N)cc2)[nH]c(=O)c1Cl`, the values for the selectivity ratio in series [1], in series [3] and in series [6] were more than 44, 1 and 1, respectively. Further, the EC50 was more than 319 µM in series [2], more than 319 µM in series [4] and 7.2 µM in series [7]. The same compound displayed a CC50 at 120 h in series [5] of more than 319 µM.
